Source: ChEMBL document CHEMBL5356993, “Novel pyrazolo[3,4-d]pyrimidine derivatives: design, synthesis, anticancer evaluation, VEGFR-2 inhibition, and antiangiogenic activity” (RSC Med Chem, 2023)

Key:
Type in all cases: functional
Settings in all cases: read-out: GI
K562 = test: Antiproliferative activity against human K562 cells assessed as cell growth inhibition at 10 uM incubated for 48 hrs by SRB assay relative to control
HL-60(TB) = test: Antiproliferative activity against human HL-60(TB) cells assessed as cell growth inhibition at 10 uM incubated for 48 hrs by SRB assay relative to control
In short: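 Cells were plated at […] cells/well and preincubated 24 h at 37°C, 5% CO2, with time-zero plates TCA-fixed. Compound was diluted from DMSO stock in medium with 50 µg/mL gentamicin, then exposed for 48 h. Settled suspension cells were fixed with 80% TCA (final 16%), stained with 0.4% SRB and solubilized in 10 mM Trizma, A515. Growth was taken relative to Tz and control.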

U-251 = test: Antiproliferative activity against human U-251 cells assessed as cell growth inhibition at 10 uM incubated for 48 hrs by SRB assay relative to control
In short: (§1)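 Cells pre-incubated 24 h at 37°C, 5% CO2, then exposed to compound (DMSO stock diluted in medium with 50 µg/mL gentamicin) for 48 h. Adherent cells fixed with cold TCA (final 10%, 60 min, 4°C); suspension cells fixed with 16% TCA final. Stained with 0.4% SRB in 1% acetic acid for 10 min, dye solubilized in 10 mM Trizma base, absorbance read at 515 nm. Growth calculated against time-zero and untreated control plates.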

SK-MEL-28 = test: Antiproliferative activity against human SK-MEL-28 cells assessed as cell growth inhibition at 10 uM incubated for 48 hrs by SRB assay relative to control
In short: (§2)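 Cells plated in 96-well plates at […] cells/well and preincubated 24 h at 37 °C, 5% CO2. Time-zero plates were TCA-fixed. Compound was diluted in medium with 50 µg/mL gentamicin and cells exposed for 48 h. Adherent cells fixed with 10% final TCA; suspension cells with 16% final TCA. Plates stained with 0.4% SRB in 1% acetic acid, dye solubilized in 10 mM Trizma, absorbance read at 515 nm. Percent growth calculated against time-zero and control.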

CAKI-1 = test: Antiproliferative activity against human CAKI-1 cells assessed as cell growth inhibition at 10 uM incubated for 48 hrs by SRB assay relative to control
UACC-257 = test: Antiproliferative activity against human UACC-257 cells assessed as cell growth inhibition at 10 uM incubated for 48 hrs by SRB assay relative to control; in short: as §1
Malme-3M = test: Antiproliferative activity against human Malme-3M cells assessed as cell growth inhibition at 10 uM incubated for 48 hrs by SRB assay relative to control
NCI-H226 = test: Antiproliferative activity against human NCI-H226 cells assessed as cell growth inhibition at 10 uM incubated for 48 hrs by SRB assay relative to control; in short: as §2
RPMI-8226 = test: Antiproliferative activity against human RPMI-8226 cells assessed as cell growth inhibition at 10 uM incubated for 48 hrs by SRB assay relative to control
Hs-578T = test: Antiproliferative activity against human Hs-578T cells assessed as cell growth inhibition at 10 uM incubated for 48 hrs by SRB assay relative to control; in short: as §2
SF-295 = test: Antiproliferative activity against human SF-295 cells assessed as cell growth inhibition at 10 uM incubated for 48 hrs by SRB assay relative to control; in short: as §2
NCI-H522 = test: Antiproliferative activity against human NCI-H522 cells assessed as cell growth inhibition at 10 uM incubated for 48 hrs by SRB assay relative to control; in short: as §2
SNB-19 = test: Antiproliferative activity against human SNB-19 cells assessed as cell growth inhibition at 10 uM incubated for 48 hrs by SRB assay relative to control; in short: as §1
HCT-116 = test: Antiproliferative activity against human HCT-116 cells assessed as cell growth inhibition at 10 uM incubated for 48 hrs by SRB assay relative to control
CCRF-CEM = test: Antiproliferative activity against human CCRF-CEM cells assessed as cell growth inhibition at 10 uM incubated for 48 hrs by SRB assay relative to control; in short: as §2
SK-MEL-2 = test: Antiproliferative activity against human SK-MEL-2 cells assessed as cell growth inhibition at 10 uM incubated for 48 hrs by SRB assay relative to control; in short: as §2
KM12 = test: Antiproliferative activity against human KM12 cells assessed as cell growth inhibition at 10 uM incubated for 48 hrs by SRB assay relative to control; in short: as §2
MOLT-4 = test: Antiproliferative activity against human MOLT-4 cells assessed as cell growth inhibition at 10 uM incubated for 48 hrs by SRB assay relative to control
COLO 205 = test: Antiproliferative activity against human COLO 205 cells assessed as cell growth inhibition at 10 uM incubated for 48 hrs by SRB assay relative to control
TK-10 = test: Antiproliferative activity against human TK-10 cells assessed as cell growth inhibition at 10 uM incubated for 48 hrs by SRB assay relative to control; in short: as §1
SK-OV-3 = test: Antiproliferative activity against human SK-OV-3 cells assessed as cell growth inhibition at 10 uM incubated for 48 hrs by SRB assay relative to control; in short: as §2
786-0 = test: Antiproliferative activity against human 786-0 cells assessed as cell growth inhibition at 10 uM incubated for 48 hrs by SRB assay relative to control
OVCAR-8 = test: Antiproliferative activity against human OVCAR-8 cells assessed as cell growth inhibition at 10 uM incubated for 48 hrs by SRB assay relative to control
DU-145 = test: Antiproliferative activity against human DU-145 cells assessed as cell growth inhibition at 10 uM incubated for 48 hrs by SRB assay relative to control
NCI-H23 = test: Antiproliferative activity against human NCI-H23 cells assessed as cell growth inhibition at 10 uM incubated for 48 hrs by SRB assay relative to control
SW-620 = test: Antiproliferative activity against human SW620 cells assessed as cell growth inhibition at 10 uM incubated for 48 hrs by SRB assay relative to control; in short: as §1
NCI-H460 = test: Antiproliferative activity against human NCI-H460 cells assessed as cell growth inhibition at 10 uM incubated for 48 hrs by SRB assay relative to control
EKVX = test: Antiproliferative activity against human EKVX cells assessed as cell growth inhibition at 10 uM incubated for 48 hrs by SRB assay relative to control
PC-3 = test: Antiproliferative activity against human PC-3 cells assessed as cell growth inhibition at 10 uM incubated for 48 hrs by SRB assay relative to control
NCI-H322M = test: Antiproliferative activity against human NCI-H322M cells assessed as cell growth inhibition at 10 uM incubated for 48 hrs by SRB assay relative to control
SK-MEL-5 = test: Antiproliferative activity against human SK-MEL-5 cells assessed as cell growth inhibition at 10 uM incubated for 48 hrs by SRB assay relative to control; in short: as §2
SF-268 = test: Antiproliferative activity against human SF-268 cells assessed as cell growth inhibition at 10 uM incubated for 48 hrs by SRB assay relative to control

SMILES	inhibition of growth at 10 µM (K562) [%]	inhibition of growth at 10 µM (HL-60(TB)) [%]	inhibition of growth at 10 µM (U-251) [%]	inhibition of growth at 10 µM (SK-MEL-28) [%]	inhibition of growth at 10 µM (CAKI-1) [%]	inhibition of growth at 10 µM (UACC-257) [%]	inhibition of growth at 10 µM (Malme-3M) [%]	inhibition of growth at 10 µM (NCI-H226) [%]	inhibition of growth at 10 µM (RPMI-8226) [%]	inhibition of growth at 10 µM (Hs-578T) [%]	inhibition of growth at 10 µM (SF-295) [%]	inhibition of growth at 10 µM (NCI-H522) [%]	inhibition of growth at 10 µM (SNB-19) [%]	inhibition of growth at 10 µM (HCT-116) [%]	inhibition of growth at 10 µM (CCRF-CEM) [%]	inhibition of growth at 10 µM (SK-MEL-2) [%]	inhibition of growth at 10 µM (KM12) [%]	inhibition of growth at 10 µM (MOLT-4) [%]	inhibition of growth at 10 µM (COLO 205) [%]	inhibition of growth at 10 µM (TK-10) [%]	other results
Cc1nc2c(cnn2-c2ccccc2)c(=O)n1-c1ccc(NC(=O)c2ccco2)cc1	30.1	19.8	< 15	< 15	< 15	< 15	16.6	< 15	26.1	< 15	15.3	< 15	< 15	< 15	23.6	< 15	< 15	< 15	< 15	< 15	inhibition of growth at 10 µM (SK-OV-3): < 15%; inhibition of growth at 10 µM (786-0): < 15%; inhibition of growth at 10 µM (OVCAR-8): < 15%; inhibition of growth at 10 µM (DU-145): < 15%; inhibition of growth at 10 µM (NCI-H23): < 15%; inhibition of growth at 10 µM (SW-620): < 15%; inhibition of growth at 10 µM (NCI-H460): < 15%; inhibition of growth at 10 µM (EKVX): 26.9%; inhibition of growth at 10 µM (PC-3): < 15%; inhibition of growth at 10 µM (NCI-H322M): < 15%; inhibition of growth at 10 µM (SK-MEL-5): 23.1%; inhibition of growth at 10 µM (SF-268): < 15%
Cc1ccc(C(=O)Nc2ccc(-n3c(C)nc4c(cnn4-c4ccccc4)c3=O)cc2)cc1	68.8	48.6	< 15	19.3	27.6	58	32.3	45.2	41.6	15.2	49.4	28.8	17.9	48.5	53.7	21.7	22.5	65.7	22.6	17.7	inhibition of growth at 10 µM (SK-OV-3): < 15%; inhibition of growth at 10 µM (786-0): < 15%; inhibition of growth at 10 µM (OVCAR-8): 23.2%; inhibition of growth at 10 µM (DU-145): 15.1%; inhibition of growth at 10 µM (NCI-H23): 46.5%; inhibition of growth at 10 µM (SW-620): < 15%; inhibition of growth at 10 µM (NCI-H460): 24.6%; inhibition of growth at 10 µM (EKVX): 69.5%; inhibition of growth at 10 µM (PC-3): 28.4%; inhibition of growth at 10 µM (NCI-H322M): < 15%; inhibition of growth at 10 µM (SK-MEL-5): 93%; inhibition of growth at 10 µM (SF-268): < 15%
Cc1nc2c(cnn2-c2ccccc2)c(=O)n1-c1ccc(N2C(=O)c3ccccc3C2=O)cc1	< 15	< 15	< 15	< 15	< 15	< 15	< 15	< 15	< 15	< 15	< 15	< 15	< 15	< 15	< 15	< 15	< 15	< 15	< 15	< 15	inhibition of growth at 10 µM (SK-OV-3): < 15%; inhibition of growth at 10 µM (786-0): < 15%; inhibition of growth at 10 µM (OVCAR-8): < 15%; inhibition of growth at 10 µM (DU-145): < 15%; inhibition of growth at 10 µM (NCI-H23): < 15%; inhibition of growth at 10 µM (SW-620): < 15%; inhibition of growth at 10 µM (NCI-H460): < 15%; inhibition of growth at 10 µM (EKVX): < 15%; inhibition of growth at 10 µM (PC-3): < 15%; inhibition of growth at 10 µM (NCI-H322M): < 15%; inhibition of growth at 10 µM (SK-MEL-5): < 15%; inhibition of growth at 10 µM (SF-268): < 15%
Cc1nc2c(cnn2-c2ccccc2)c(=O)n1-c1ccc(/N=C2\C(=O)Nc3ccccc32)cc1	34.4	< 15	39.6	< 15	31.7	29.3	23.1	24.7	36.5	17.6	24.7	16.8	36	17.9	37.8	< 15	< 15	34.1	< 15	< 15	inhibition of growth at 10 µM (SK-OV-3): 19.6%; inhibition of growth at 10 µM (786-0): < 15%; inhibition of growth at 10 µM (OVCAR-8): 24.8%; inhibition of growth at 10 µM (DU-145): < 15%; inhibition of growth at 10 µM (NCI-H23): 30.7%; inhibition of growth at 10 µM (SW-620): < 15%; inhibition of growth at 10 µM (NCI-H460): < 15%; inhibition of growth at 10 µM (EKVX): 52.1%; inhibition of growth at 10 µM (PC-3): 24%; inhibition of growth at 10 µM (NCI-H322M): < 15%; inhibition of growth at 10 µM (SK-MEL-5): 42.9%; inhibition of growth at 10 µM (SF-268): < 15%
Cc1nc2c(cnn2-c2ccccc2)c(=O)n1-c1ccc(NC(=O)c2ccc(F)cc2)cc1	72.8	57.5	18.9	16.2	34.3	68.2	31.6	43.8	64.8	21.3	60.4	36.1	19.6	51.7	65.2	22.1	35.9	94.6	37.7	29	inhibition of growth at 10 µM (SK-OV-3): < 15%; inhibition of growth at 10 µM (786-0): 17.5%; inhibition of growth at 10 µM (OVCAR-8): 36.3%; inhibition of growth at 10 µM (DU-145): 19.3%; inhibition of growth at 10 µM (NCI-H23): 49.8%; inhibition of growth at 10 µM (SW-620): 23.5%; inhibition of growth at 10 µM (NCI-H460): 45.6%; inhibition of growth at 10 µM (EKVX): 69.8%; inhibition of growth at 10 µM (PC-3): 46.9%; inhibition of growth at 10 µM (NCI-H322M): < 15%; inhibition of growth at 10 µM (SK-MEL-5): > 100%; inhibition of growth at 10 µM (SF-268): < 15%
